# Laboratory results as given in publication PMC3846175 (Bioorganic & medicinal chemistry, 2013).
# Values joined by “and” are separate entries in the source; they are usually repeats but may differ in a detail not shown here. Identical values can stand only once. Counter-ions that a name gives are not always drawn. Like-named read-outs stand apart in the source and are kept apart here.
# Columns and labels:
# Plasmodium falciparum K1 [1] = test: In vitro assay with P. f. K1 strain; type: cell-based; settings: IC50 ratio
# [2] = tested on: Trypanosoma brucei rhodesiense STIB900; settings: read-out: T. b. r. IC50; strain STIB900; comparator data; ref [10], [16]; cited from earlier work
# Plasmodium falciparum K1 [3] = settings: read-out: P. f. IC50; strain K1; comparator data; ref [10], [16]; cited from earlier work
# T. b. r. STIB900 [4] = settings: mouse, ref [10], [14], [16], [23], cited from earlier work
# T. b. r. STIB900 [5] = test: T. b. r. STIB900 acute mouse model; type: in vivo, Trypanosoma brucei rhodesiense
# T. b. brucei GVR35 [6] = test: T. b. brucei GVR35 CNS mouse model; type: in vivo, Trypanosoma brucei brucei
# Method in brief: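 Second-stage (CNS) infection model in mice with T. b. brucei GVR35. The test compound was given orally at 100 mg/kg for 5 days, and a 10-day course was also run. The comparator was diminazene, given as a single 40 mg/kg intraperitoneal dose. Survival was the endpoint. Protocols were approved by the Canton Basel-Stadt veterinary authorities.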
# T. b. brucei GVR35 [7] = settings: mouse; po 100 mg/kg for 5 days; ref [5]; cited from earlier work
# poly(dA-dT)2 = test: Thermal melting; type: binding
# [8] = po 100 mg/kg for 5 days, 100 mg/kg
compound,measurement,setting,value
"N=C(N)c1ccc(-c2cncc(-c3ccc(C(=N)N)cc3)n2)cc1 [compound 10, 2,6-Di-(4′-amidinophenyl)pyrazine hydrochloride]",Fold less potent than 6 against P. f.,Plasmodium falciparum K1 [1],25 fold
N=C(N)c1ccc(-c2cnc(-c3ccc(C(=N)N)cc3)cn2)cc1 [compound 6],IC50,[2],18 nM
same,IC50,Plasmodium falciparum K1 [3],0.4 nM
same,Cures (mice that survive and are parasite free for 60 days),"T. b. r. STIB900 [4]; ip 5 mg/kg daily for 4 days, 5 mg/kg",no cure and 0/4
"N/C(=N\O)c1ccc(-c2cncc(-c3ccc(/C(N)=N\O)nc3)n2)cn1 [24b, 2,6-Di-(2′-N-hydroxyamidinopyridin-5′-yl)pyrazine hydrochloride]",Cures (mice that survive and are parasite free for 60 days),T. b. r. STIB900 [5]; po 25 mg/kg daily for 4 days,cures of all mice
same,MSD (mean survival days),T. b. brucei GVR35 [6]; po 100 mg/kg for 5 days,67.2 days
same,No. of mice cured (survival >180 days without parasitemia relapse),T. b. brucei GVR35 [6]; [8],not curative and 0/5
N=C(N)c1ccc(-c2ccc(-c3ccc(C(=N)N)cn3)o2)nc1 [4a],IC50,[2],21 nM
same,IC50,Plasmodium falciparum K1 [3],83 nM
same,Cures (mice that survive and are parasite free for 60 days),T. b. r. STIB900 [4]; ip 5 mg/kg daily for 4 days,3/4
same,Survival (average days of survival),T. b. r. STIB900 [4]; ip 5 mg/kg daily for 4 days,>49.5 days
same,Cures (mice that survive and are parasite free for 60 days),T. b. r. STIB900 [4]; ip 20 mg/kg daily for 4 days,4/4
same,Survival (average days of survival),T. b. r. STIB900 [4]; ip 20 mg/kg daily for 4 days,>60 days
CO/N=C(\N)c1ccc(-c2ccc(-c3ccc(/C(N)=N/OC)cn3)o2)cc1 [3c],Cures (mice that survive and are parasite free for 60 days),T. b. r. STIB900 [4]; po 25 mg/kg daily for 4 days,4/4
same,Survival (average days of survival),T. b. r. STIB900 [4]; po 25 mg/kg daily for 4 days,>60 days
same,MSD (mean survival days),T. b. brucei GVR35 [7],>180 days
same,No. of mice cured (survival >180 days without parasitemia relapse),T. b. brucei GVR35 [7],5/5
"N=C(N)c1ccc(-c2cncc(-c3ccc(C(=N)N)cn3)n2)nc1 [23a, 2,6-Di-(5′-amidinopyridin-2′-yl)pyrazine hydrochloride]",Decrease in ΔTm value relative to parent compound 10,poly(dA-dT)2,3.9 °C
"N/C(=N\O)c1ccc(-c2cncc(-c3ccc(/C(N)=N/O)cc3)n2)cc1 [compound 11, 2,6-Di-(4′-N-hydroxyamidinophenyl)pyrazine hydrochloride]",Cures (mice that survive and are parasite free for 60 days),T. b. r. STIB900 [5]; po 25 mg/kg daily for 4 days,cures of all mice
same,No. of mice cured (survival >180 days without parasitemia relapse),T. b. brucei GVR35 [6]; [8],no cures and 0/5
"CONC(=N)c1ccc(-c2ccc(-c3ccc(C(=N)NOC)cc3)o2)cc1 [2c, pafuramidine]",Cures (mice that survive and are parasite free for 60 days),T. b. r. STIB900 [4]; po 10 mg/kg daily for 4 days,4/4
same,Survival (average days of survival),T. b. r. STIB900 [4]; po 10 mg/kg daily for 4 days,>60 days
same,Cures (mice that survive and are parasite free for 60 days),T. b. r. STIB900 [4]; po 25 mg/kg daily for 4 days,4/4
same,Survival (average days of survival),T. b. r. STIB900 [4]; po 25 mg/kg daily for 4 days,>60 days
same,MSD (mean survival days),T. b. brucei GVR35 [7],>167.8 days
same,No. of mice cured (survival >180 days without parasitemia relapse),T. b. brucei GVR35 [7],3/5
"N=C(N)c1ccc(-c2cncc(-c3ccc(C(=N)N)cc3F)n2)c(F)c1 [15b, 2,6-Di-(4′-amidino-2′-fluorophenyl)pyrazine hydrochloride]",Cures (mice that survive and are parasite free for 60 days),T. b. r. STIB900 [5]; ip 5 mg/kg daily for 4 days,no cures
N=C(N)c1ccc(-c2ccc(-c3ccc(C(=N)N)cn3)o2)cc1 [3a],IC50,[2],6.5 nM
same,IC50,Plasmodium falciparum K1 [3],6.5 nM
same,Cures (mice that survive and are parasite free for 60 days),T. b. r. STIB900 [4]; ip 5 mg/kg daily for 4 days,3/4
same,Survival (average days of survival),T. b. r. STIB900 [4]; ip 5 mg/kg daily for 4 days,>54.5 days
same,Cures (mice that survive and are parasite free for 60 days),T. b. r. STIB900 [4]; ip 20 mg/kg daily for 4 days,4/4
same,Survival (average days of survival),T. b. r. STIB900 [4]; ip 20 mg/kg daily for 4 days,>60 days
"N=C(N)c1ccc(-c2cncc(-c3ccc(C(=N)N)nc3)n2)cn1 [23b, 2,6-Di-(2′-amidinopyridin-5′-yl)pyrazine hydrochloride]",Decrease in ΔTm value relative to parent compound 10,poly(dA-dT)2,3.0 °C
"N=C(N)c1ccc(-c2ccc(-c3ccc(C(=N)N)cc3)o2)cc1 [2a, furamidine]",Cures (mice that survive and are parasite free for 60 days),T. b. r. STIB900 [4]; ip 5 mg/kg daily for 4 days,1/4
same,Survival (average days of survival),T. b. r. STIB900 [4]; ip 5 mg/kg daily for 4 days,>46 days
same,Cures (mice that survive and are parasite free for 60 days),T. b. r. STIB900 [4]; ip 20 mg/kg daily for 4 days,3/4
same,Survival (average days of survival),T. b. r. STIB900 [4]; ip 20 mg/kg daily for 4 days,>57.75 days
"N=C(N)c1ccc(-c2cncc(-c3ccc(C(=N)N)cn3)n2)cc1 [19a, 2-(4′-amidinophenyl)-6-(5′-amidinopyridin-2′-yl)pyrazine hydrochloride]",Decrease in ΔTm value relative to parent compound 10,poly(dA-dT)2,2 °C
"CO/N=C(\N)c1ccc(-c2cncc(-c3ccc(/C(N)=N\OC)cc3)n2)cc1 [compound 12, 2,6-Di-(4′-N-methoxyamidinophenyl)pyrazine hydrochloride]",No. of mice cured (survival >180 days without parasitemia relapse),T. b. brucei GVR35 [6]; po 100 mg/kg for 5 days,2/5
same,No. of mice cured (survival >180 days without parasitemia relapse),T. b. brucei GVR35 [6]; po 100 mg/kg for 10 days,3/4
N=C(NO)c1ccc(-c2ccc(-c3ccc(/C(N)=N\O)cc3)o2)cc1 [2b],Cures (mice that survive and are parasite free for 60 days),"T. b. r. STIB900 [4]; po 100 mg/kg daily for 4 days, 100 mg/kg",no cure and 0/4
"CO/N=C(\N)c1ccc(-c2cncc(-c3ccc(/C(N)=N\OC)cn3)n2)nc1 [25a, 2,6-Di-(5′-N-methoxyamidinopyridin-2′-yl)pyrazine hydrochloride]",MSD (mean survival days),T. b. brucei GVR35 [6]; po 100 mg/kg for 5 days,95.2 days
same,No. of mice cured (survival >180 days without parasitemia relapse),T. b. brucei GVR35 [6]; [8],not curative and 0/5
CO/N=C(\N)c1ccc(-c2ccc(-c3ccc(/C(N)=N/OC)cn3)o2)nc1 [4c],Cures (mice that survive and are parasite free for 60 days),T. b. r. STIB900 [4]; po 25 mg/kg daily for 4 days,2/4
same,Survival (average days of survival),T. b. r. STIB900 [4]; po 25 mg/kg daily for 4 days,>42 days
same,MSD (mean survival days),T. b. brucei GVR35 [7],>180 days
same,No. of mice cured (survival >180 days without parasitemia relapse),T. b. brucei GVR35 [7],5/5
